Test results taken from publication PMC5102769 (Neurobiology of disease, 2016).
Where two headings read alike, the source gives them in different places.

Target: T1, ENT1 (Mus musculus, UniProt Q9JIM1)
T1 sequence (Q9JIM1 1-460): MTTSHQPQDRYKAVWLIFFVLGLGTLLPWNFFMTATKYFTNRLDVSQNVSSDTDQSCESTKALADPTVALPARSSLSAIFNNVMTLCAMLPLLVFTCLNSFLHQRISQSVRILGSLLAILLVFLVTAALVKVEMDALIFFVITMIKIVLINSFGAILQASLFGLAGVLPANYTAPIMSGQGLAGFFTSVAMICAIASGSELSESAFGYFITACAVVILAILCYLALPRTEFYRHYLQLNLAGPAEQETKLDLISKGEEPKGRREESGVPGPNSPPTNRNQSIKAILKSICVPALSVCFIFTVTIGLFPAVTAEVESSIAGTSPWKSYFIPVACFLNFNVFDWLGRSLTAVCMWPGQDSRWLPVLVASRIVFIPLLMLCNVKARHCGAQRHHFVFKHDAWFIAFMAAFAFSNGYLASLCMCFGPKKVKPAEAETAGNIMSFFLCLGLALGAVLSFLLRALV
Format: binding
Details: striatum; for Kd: read-out: KD (affinity)
Summary of the method: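 Striata from 12-month-old heterozygous zQ175 and WT littermate mice were homogenized in 50 mM Tris-HCl pH 7.4 with protease inhibitors, then membranes were pelleted at 100,000 g (45 min, 4°C) and washed twice. Membranes (0.2 mg protein/ml) were incubated with increasing [3H]NBTI in 50 mM Tris-HCl pH 7.4 with 2 I.U./ml adenosine deaminase. Unlabeled NBTI defined non-specific binding. Bound ligand was separated by rapid filtration and counted by scintillation. n = 8–10/group, means ± S.E.M.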

Bmax (number of binding sites) (WT littermates of zQ175 mice): 0.27 ± 0.03 pmol/mg of protein
Kd (WT littermates of zQ175 mice): 0.11 ± 0.01 nM
Kd (zQ175 mice (HET, 12-month old)): 0.11 ± 0.03 nM
Bmax (number of binding sites) (zQ175 mice (HET, 12-month old)): 0.35 ± 0.02 pmol/mg protein
Compound: O=[N+]([O-])c1ccc(CSc2ncnc3c2ncn3[C@@H]2O[C@H](CO)[C@@H](O)[C@H]2O)cc1 [[^3H]NBTI, [^3H]-S-(4-Nitrobenzyl)-6-thioinosine]
